Source: ChEMBL document CHEMBL1133698, “Novel ligands lacking a positive charge for the delta- and mu-opioid receptors” (J Med Chem, 2000)
Where a SMILES comes first, the peptide text is derived from it. Bridges are numbered along the chain shown (N, C = ends). [ ]: non-standard residue; d: D form. 2Nal = N[C@@H](Cc1ccc2ccccc2c1)C(=O)O; Dmt = Cc1cc(O)cc(C)c1C[C@H](N)C(=O)O; dOrn = NCCC[C@@H](N)C(=O)O

Assays:
[1] = species on record: Mus musculus; test: Antagonist activity was determined against the selective delta -agonist DPDPE in the MVD (mouse vas deferens) assay; assay type: functional
Procedure, shortened: (§1)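 Mouse vas deferens, electrically evoked contractions. DPDPE IC50 measured with and without a fixed antagonist concentration (50 to 4000 nM). Ke = a/(DR − 1), where DR is the ratio of agonist IC50 values. Mean of three to six determinations ± SEM.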

[2] = species on record: Cavia porcellus; test: (§2) Antagonist activity was determined against the selective delta -agonist TAPP in the GPI (guinea pig ileum) assay; assay type: functional
Procedure, shortened: (§3)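 Guinea pig ileum, electrically evoked contractions. µ-Agonist TAPP IC50 measured with and without antagonist at a fixed 500 nM. Ke = a/(DR − 1) from the IC50 ratio. Mean of three to six determinations ± SEM.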

[3] = biological target: Mu-type opioid receptor (Rattus norvegicus, UniProt P33535); test: Binding affinity was determined by displacement of [3H]- DAMGO at Opioid receptor mu 1 in rat brain membrane homogenates; assay type: cell membranes
Procedure, shortened: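 Rat brain membranes, [3H]DAMGO at 0.72 nM, 2 h at 25 °C. Enzyme inhibitor cocktail in buffer (bestatin 100 µM, captopril 1.0 µM, thiorphan 1.0 µM, Leu-Leu 100 µM). IC50 from log dose-displacement curves. Ki by Cheng-Prusoff using Kd 1.3 nM. Mean of three to six determinations ± SEM.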

[4] = biological target: Delta-type opioid receptor (Rattus norvegicus, UniProt P33533); test: Binding affinity was determined by displacement of [3H]- DSLET at Opioid receptor delta 1 in rat brain membrane homogenates; assay type: cell membranes
Procedure, shortened: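 Rat brain membranes, [3H]DSLET at 0.78 nM, 2 h at 25 °C, with a peptidase inhibitor cocktail in buffer. Poorly soluble peptides dissolved in DMSO, diluted in buffer, filtered, and concentration set by optical density. IC50 from log dose-displacement curves. Ki by Cheng-Prusoff with Kd 2.6 nM. Mean of three to six determinations ± SEM.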

[5] = species on record: Cavia porcellus; test: as §2; assay type: functional, organism-based; procedure, shortened: as §3
[6] = species on record: Mus musculus; test: Antagonist activity was determined against the selective delta -agonist DPDPE by inhibition of electrically evoked contractions of the mouse vas deferens; assay type: functional; procedure, shortened: as §1

Sequence of Delta-type opioid receptor (P33533 whole entry, looked up): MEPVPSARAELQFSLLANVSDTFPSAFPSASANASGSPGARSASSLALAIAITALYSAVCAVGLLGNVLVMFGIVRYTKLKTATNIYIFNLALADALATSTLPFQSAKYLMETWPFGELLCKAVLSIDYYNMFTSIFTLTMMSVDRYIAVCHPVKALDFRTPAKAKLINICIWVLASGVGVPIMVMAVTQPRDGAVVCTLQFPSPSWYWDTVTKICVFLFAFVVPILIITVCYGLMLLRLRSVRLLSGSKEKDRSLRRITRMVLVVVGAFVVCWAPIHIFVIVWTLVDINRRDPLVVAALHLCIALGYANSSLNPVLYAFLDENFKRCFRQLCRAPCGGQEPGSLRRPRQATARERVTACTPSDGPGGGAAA
Sequence of Mu-type opioid receptor (P33535 whole entry, looked up): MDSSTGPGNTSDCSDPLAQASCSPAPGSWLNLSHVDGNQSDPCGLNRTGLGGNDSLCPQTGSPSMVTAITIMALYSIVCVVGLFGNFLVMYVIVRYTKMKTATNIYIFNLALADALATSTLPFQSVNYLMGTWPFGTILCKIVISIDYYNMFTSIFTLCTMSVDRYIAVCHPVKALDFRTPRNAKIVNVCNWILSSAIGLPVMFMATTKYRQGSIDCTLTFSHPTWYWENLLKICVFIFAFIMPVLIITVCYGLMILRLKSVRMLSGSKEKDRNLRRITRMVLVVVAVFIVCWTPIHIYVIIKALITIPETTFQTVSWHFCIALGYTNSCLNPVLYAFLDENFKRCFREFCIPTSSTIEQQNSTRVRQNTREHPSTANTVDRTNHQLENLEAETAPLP

SMILES | Ke [1] [nM] | Ke [2] [nM] | Ki [3] [nM] | Ki [4] [nM] | IC50 [5] [nM] | Ke [6] [nM]
Cc1cc(O)cc(C)c1CCC(=O)N[C@@H]1CCCNC(=O)CNC(=O)[C@H]2CCCN2C(=O)[C@H](Cc2ccc3ccccc3c2)NC1=O | 121 | 237 | 450 | 109 |  | 
Cc1cc(O)cc(C)c1C[C@H](NC=O)C(=O)N[C@@H]1CCCNC(=O)CNC(=O)[C@H]2CCCN2C(=O)[C@H](Cc2ccc3ccccc3c2)NC1=O | 16.3 | 216 | 218 | 32.8 |  | 
C[C@@H](O)[C@@H]1NC(=O)[C@H](CC2CCCCC2)NC(=O)[C@@H](Cc2c[nH]c3ccccc23)NC(=O)[C@H](Cc2ccccc2)NC(=O)[C@@H]2CCCN2C(=O)[C@H](Cc2ccccc2)NC1=O | 202 |  | > 10000 | 486 |  | 
C[C@@H](O)[C@@H]1NC(=O)[C@H](Cc2ccc(O)cc2)NC(=O)[C@@H](Cc2c[nH]c3ccccc23)NC(=O)[C@H](Cc2cccc3ccccc23)NC(=O)[C@@H]2CCCN2C(=O)[C@H](Cc2ccccc2)NC1=O | 128 |  | > 10000 | 152 |  | 
C[C@@H](O)[C@@H]1NC(=O)[C@H](Cc2ccc(O)cc2)NC(=O)[C@@H](Cc2c[nH]c3ccccc23)NC(=O)[C@H](Cc2ccc3ccccc3c2)NC(=O)[C@@H]2CCCN2C(=O)[C@H](Cc2ccccc2)NC1=O | 2460 |  | > 10000 | 1070 |  | 
Cc1cc(O)cc(C)c1C[C@H](N)C(=O)N[C@@H]1CCCNC(=O)CNC(=O)[C@H]2CCCN2C(=O)[C@H](Cc2ccc3ccccc3c2)NC1=O (H-[Dmt][dOrn][2Nal][dP]G; lactam 2-C) | 2.13 |  | 0.476 | 0.467 | 7.88 | 
C[C@@H](O)[C@@H]1NC(=O)[C@H](Cc2ccc(O)cc2)NC(=O)[C@@H](Cc2c[nH]c3ccccc23)NC(=O)[C@H](Cc2ccccc2)NC(=O)[C@@H]2CCCN2C(=O)[C@H](Cc2ccccc2)NC1=O (cyclo(FPF[dW]YT)) |  |  | > 10000 | 759 |  | 238
